An excerpt weighted towards active compounds, which were near 1.4% of everything screened.
CHT PAM: CHT positive allosteric modulators, primary screen, cell-based, membrane potential dye, choline EC20 | 310,000 compounds, 0.49% hits | CHT-expressing cells; active compounds read high; LV-AA mutant CHT in HEK293 cells | B-score at 10 µM;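 active means initial fluorescence not abnormally high and integrated response B-score, plate-corrected, over 3 SD above library mean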
ABCB6 inh MLPCN: ABCB6 transporter inhibitors, primary screen, K562-ABCB6 cells, flow cytometry, MLPCN library | AID 602162, 2011 | K562-ABCB6 porphyrin accumulation, 1 h; active compounds read low | ATP-binding cassette sub-family B member 6 (Homo sapiens), Q9NP58 | 360,000 compounds, 0.19% hits | fluorescence ratio to DMSO, % at 10 µM;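 active means fluorescence ratio to DMSO below 75%, the collection mean minus 3 SD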;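 further: signal is porphyrin accumulated inside mitochondria; lower ratio means ABCB6 inhibition with less porphyrin fluorescence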
TNAP inh noacc: human TNAP enzyme inhibitors, primary screen, biochemical, luminescent, no phosphate acceptor, uHTS | 200,000 compounds, 0.26% hits | Alkaline phosphatase, tissue-nonspecific isozyme (Homo sapiens), P05186 | purified TNAP, CDP-star luminescence, 30 min | inhibition, % at 20 µM;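 active means tissue-nonspecific alkaline phosphatase inhibition above about 50% at 20 µM in the single-dose screen, limit read from the data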
Target sequence (P05186 whole entry, looked up): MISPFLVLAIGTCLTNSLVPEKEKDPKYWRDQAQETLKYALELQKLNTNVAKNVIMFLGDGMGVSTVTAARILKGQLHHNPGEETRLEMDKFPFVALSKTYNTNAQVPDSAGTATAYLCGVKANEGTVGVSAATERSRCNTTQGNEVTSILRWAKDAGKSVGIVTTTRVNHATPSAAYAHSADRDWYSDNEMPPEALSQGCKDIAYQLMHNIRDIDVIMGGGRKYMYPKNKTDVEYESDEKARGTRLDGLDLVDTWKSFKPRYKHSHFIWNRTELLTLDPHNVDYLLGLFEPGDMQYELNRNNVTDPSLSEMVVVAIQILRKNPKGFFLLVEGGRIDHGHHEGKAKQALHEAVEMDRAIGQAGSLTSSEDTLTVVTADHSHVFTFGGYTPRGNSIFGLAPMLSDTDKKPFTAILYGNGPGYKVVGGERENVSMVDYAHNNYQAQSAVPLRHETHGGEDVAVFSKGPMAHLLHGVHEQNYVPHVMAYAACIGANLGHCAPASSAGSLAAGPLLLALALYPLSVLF
TNAP inh hi DEA: human TNAP enzyme inhibitors, primary screen, biochemical, luminescent, high phosphate acceptor level, uHTS | Alkaline phosphatase, tissue-nonspecific isozyme (Homo sapiens), P05186 | purified TNAP, CDP-star luminescence, 1 M DEA | inhibition, % at 20 µM | 200,000 compounds, 0.03% hits | AID 1135, 2008;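 active means over 50% inhibition of tissue-nonspecific alkaline phosphatase at 20 µM in the single-dose screen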
CHT inh: inhibitors of human choline transporter CHT. High affinity choline transporter 1 (Homo sapiens), Q9GZV3. AID 488975, 2010. B-score at 10 µM. CHT-expressing cells, membrane potential dye, choline response; active compounds read low. 310,000 compounds, 0.86% hits;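 active means B-score over 3 SD under the library average, and starting fluorescence ratio not unusually high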;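 further: choline stimulus applied at its EC90 after an EC20 pre-addition; B-score computed on integrated fluorescence ratio after choline addition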
TNAP act hiacc: TNAP activators at high phosphate acceptor level, primary screen, biochemical, luminescence, uHTS; Alkaline phosphatase, tissue-nonspecific isozyme (Homo sapiens), P05186; purified TNAP, CDP-star luminescence, 1 M DEA, 30 min; active compounds read high; 0 = EDTA background, 1 = DMSO-only activity; activation factor at 20 µM; 200,000 tested, under 10 active;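 active means activation factor at least 2 at 20 µM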
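system = human TNAP | amount = enzyme diluted 1/800 final | reagent = 100 µM CDP-star substrate | signal = luminescent substrate turnover signal | dosing = one dose, 20 µM | benchmarks = EDTA negative control, DMSO positive control | measure = activation factor | timing = 30 min reaction, room temperature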
Large screens that a line does not name were inactive.

Oc1ccc(-c2nc3ccc4ccccc4c3c3c2CCC3)cc1O	TNAP inh noacc 50
O=C(NCC(c1cccnc1)N1CCOCC1)c1cccc(Cl)c1 (configuration not stated)	none
CC1CCCN(C(=O)c2ccc3c(c2NCCO)C(=O)c2ccccc2C3=O)C1 (configuration not stated)	CHT inh -5.4
CCOc1ccc(C(c2c(C)[nH][nH]c2=O)c2c(C)[nH][nH]c2=O)cc1OC	TNAP inh hi DEA 65
Oc1ccc(O)c(Cc2nc3ccccc3s2)c1	TNAP inh noacc 61.2
COc1ccc(-c2[nH]ncc2CN(C)C(C)c2ccncn2)c(F)c1 (configuration not stated)	TNAP inh noacc 63
COc1ccc(-c2[nH]ncc2CNCCn2cccn2)c(F)c1	TNAP inh noacc 85
O=[N+]([O-])CC(c1ccccc1)c1c[nH]c2ccccc12 (configuration not stated)	none (no result: TNAP inh noacc, TNAP inh hi DEA, TNAP act hiacc)
COc1ccc(C(=O)c2cc([N+](=O)[O-])ccc2N2CCOCC2)cc1	CHT PAM 10.5
CCOc1ccc(-c2cc(C(=O)NN)[nH]n2)cc1	TNAP inh noacc 67
COc1ccc(C(=O)N/C(=C\c2cn(S(=O)(=O)N(C)C)c3ccccc23)C(=O)N2CCOCC2)cc1	none (no result: TNAP inh noacc, TNAP inh hi DEA, TNAP act hiacc)
Cc1c(OC(C)C(=O)NCc2ccncc2)ccc2c3c(c(=O)oc12)CCCC3 (configuration not stated)	CHT inh -4.99 (no result: TNAP inh noacc, TNAP inh hi DEA, TNAP act hiacc)
Cc1cc(O)ccc1Nc1nc2ccccc2nc1Nc1ccc(O)cc1C	none
C=CCN1C(=O)/C(=C\C=C2\N(C)c3ccccc3C2(C)C)SC1=S	none
COc1cc2cnc(-c3cccnc3)cc2cc1OC	none (no result: CHT PAM, TNAP inh noacc, TNAP inh hi DEA, CHT inh, TNAP act hiacc)
CN1/C(=C\C=C2/SC(=S)N(CC(=O)O)C2=O)C(C)(C)c2ccccc21	TNAP inh noacc 52, TNAP inh hi DEA 50
O=C(N/N=C/c1cccc(O)c1)c1cc(-c2ccc3c(c2)OCO3)n[nH]1	TNAP inh noacc 95.0
Nc1nc(SCC(=O)N2CCc3ccccc32)[nH]c(=O)c1-c1ccccc1	TNAP inh noacc 66
CCCn1c(SCC(=O)Nc2cccc(S(=O)(=O)NC3=NCCCCC3)c2)nc2ccccc2c1=O	none
O=C(O)c1ccc(S(=O)(=O)NCC2CCCO2)cc1 (configuration not stated)	none (no result: TNAP inh noacc, TNAP inh hi DEA, TNAP act hiacc)
OCCCC1CCCN(Cc2cn[nH]c2-c2ccc(F)cc2F)C1 (configuration not stated)	TNAP inh noacc 53
C#CC(=O)N(c1cc(OC)ccc1OC)C(C(=O)NC1CCCC1)c1cccs1 (configuration not stated)	ABCB6 inh MLPCN 64
O=C(COC(=O)c1cc(NS(=O)(=O)c2cccs2)ccc1O)Nc1ccccc1	none (no result: TNAP inh noacc, TNAP inh hi DEA, TNAP act hiacc)
COc1ccc(-c2[nH]ncc2CN(CCO)Cc2cccs2)c(F)c1	TNAP inh noacc 69
CC1CC(=O)C2=C(C1)Nc1nc3ccccc3n1C2c1cccnc1 (configuration not stated)	TNAP inh noacc 53
Cc1cccc(C(=O)NC(=S)NCc2ccccc2)c1	none (no result: TNAP inh noacc, TNAP inh hi DEA, TNAP act hiacc)
CN(C)c1ccnc2sc3c(SCc4ccc(Cl)cc4)ncnc3c12	none
Nc1ccn([C@@H]2O[C@H](C(=O)N[C@H](CO)Cc3ccccc3)[C@@H](O)[C@H]2O)c(=O)n1	none (no result: CHT PAM, TNAP inh noacc, TNAP inh hi DEA, CHT inh, TNAP act hiacc)
CCOc1cc(C(c2c(C)[nH][nH]c2=O)c2c(C)[nH][nH]c2=O)ccc1OCc1ccc([N+](=O)[O-])cc1	none
O=C(NC1CCN(S(=O)(=O)c2ccccc2F)CC1)c1cccnc1	none (no result: TNAP inh noacc, TNAP inh hi DEA, TNAP act hiacc)
Brc1ccc2ncnc(Nc3cccc4ccccc34)c2c1	none
CCc1ccc(O)c(CNCCNCc2cc(CC)ccc2O)c1	CHT inh -6.8 (no result: TNAP inh noacc, TNAP inh hi DEA, TNAP act hiacc)
COc1ccc(C(C)NCCC(c2ccc(OC(C)C)cc2)c2ccccc2OC)cc1 (configuration not stated)	CHT PAM 7.69 (no result: TNAP inh noacc, TNAP inh hi DEA, TNAP act hiacc)
Cc1ccc(C2=NC(C)(C)N=C2SCC(=O)Nc2ccc(Cl)cc2)cc1	ABCB6 inh MLPCN 66
Cc1cc(=O)oc2n[nH]c(-c3ccccc3)c12	TNAP inh noacc 92
Cc1ccc(C)c(N2CCN(C(=O)c3nn(C)c4c3CS(=O)(=O)c3ccccc3-4)CC2)c1	none (no result: TNAP inh noacc, TNAP inh hi DEA, TNAP act hiacc)
CCOc1cc(C(c2c(C)[nH][nH]c2=O)c2c(C)[nH][nH]c2=O)cc(Br)c1OC	none (no result: TNAP inh noacc, TNAP inh hi DEA, TNAP act hiacc)
CN(C)c1ccc(/C=C(\C#N)C(=O)Nc2nc3c(s2)CCN(Cc2ccccc2)C3)cc1	TNAP inh noacc 55.4
Cc1ccc(S(=O)(=O)NCc2csc(-c3cccs3)n2)cc1	none (no result: TNAP inh noacc, TNAP inh hi DEA, TNAP act hiacc)
CC1=C(C(=O)N(C(C)C)C(C)C)CC(CC(=O)NC(c2ccccc2)c2ccccc2)C(=O)N1CCCN1CCCC1=O (configuration not stated)	none (no result: CHT PAM, TNAP inh noacc, TNAP inh hi DEA, CHT inh, TNAP act hiacc)
Nc1nc(-c2ccc(Cl)cc2)nn1C(=O)c1cccnc1	TNAP inh noacc 57.6
COC(=O)Cc1cc(=O)[nH]c(Nc2nc3ccccc3o2)n1	TNAP inh noacc 75
O=C(O)C1=C[C@@H](c2coc3ccccc3c2=O)C[C@@H](OCCCCO)O1	none
OCCNc1ncnc2ccc(Br)cc12	ABCB6 inh MLPCN 70.0
Cc1ccc(C(=O)O)cc1N1C(=O)c2cccc3c([N+](=O)[O-])ccc(c23)C1=O	CHT inh -5 (no result: TNAP inh noacc, TNAP inh hi DEA, TNAP act hiacc)
COC(=O)c1ccc(CSc2n[nH]c(-c3ccccc3)n2)o1	TNAP inh noacc 70
CS(=O)(=O)n1nc(OC(=O)c2cc(Br)ccc2Cl)cc1N	none
CC1(C)CC(CC(=O)O)(c2ccccc2)CCO1 (configuration not stated)	none
CCOC(=O)c1nc(N2CCN(C(=O)OCC)CC2)c2c3c(sc2n1)CCCC3	CHT inh -5.9
CCC(=O)NC(=S)NNC(=O)c1ccc(O)cc1	TNAP inh noacc 97.3
COc1ccc(C(=O)N2CCC(O)(c3ccc(Cl)cc3)CC2)cc1OC	none (no result: TNAP inh noacc, TNAP inh hi DEA, TNAP act hiacc)
CCOc1ccc(-c2cn(-c3ccccc3OC)c(=S)[nH]2)cc1	none (no result: TNAP inh noacc, TNAP inh hi DEA, TNAP act hiacc)
C=C1C(=O)O[C@H]2C[C@]3(C)C([C@@H](OC(=O)/C(C)=C/C)[C@H]12)[C@](C)(O)CC[C@H]3O (some centres not stated)	none (no result: TNAP inh noacc, TNAP inh hi DEA, TNAP act hiacc)
CCCCC1=CC2=C(c3ccco3)C(=O)C(C)(OC(=O)c3ccc(OC)cc3)C(=O)C2=CN1C1CCCC1 (configuration not stated)	CHT inh -7 (no result: ABCB6 inh MLPCN, TNAP inh noacc, TNAP inh hi DEA, TNAP act hiacc)
Cc1ccc2cc(C)c3nnc(SCC(=O)Nc4nc5c(s4)CCCC5)n3c2c1C	none
Cc1n[nH]c(C)c1S(=O)(=O)N1CCN(C(=O)c2ccco2)CC1	TNAP inh noacc 60
CC1(C)OC2C(O1)[C@@H](CO)O[C@H]2n1cnc2c(N)ncnc21 (some centres not stated)	none (no result: TNAP inh noacc, TNAP inh hi DEA, TNAP act hiacc)
COc1cccc(C(NC(C)=O)c2nc(-c3cccc(O)c3)cs2)c1 (configuration not stated)	none (no result: CHT PAM, TNAP inh noacc, TNAP inh hi DEA, CHT inh, TNAP act hiacc)
CC[n+]1ccc2cc(OC)c(OC)cc2c1Cc1ccc(OC)c(OC)c1	CHT PAM 6.3
CCn1cc(C(=O)NCc2ccc3c(c2)OCO3)c(=O)c2ccc(C)nc21	none (no result: CHT PAM, ABCB6 inh MLPCN, CHT inh)
C#CCn1c(=NC(=O)c2cc(-c3cccs3)nc3ccccc23)sc2cc(S(N)(=O)=O)ccc21	none
COc1ccc(-c2cc(C(=O)NN)[nH]n2)cc1OC	none
